Screening data: PubChem BioAssay, The Scripps Research Institute Molecular Screening Center
LYPLA1 inh: blocks human lysophospholipase 1, a PME1 counter-screen | recombinant LYPLA1, FP-Rh probe fluorescence polarization | inhibition, % at 5.9 µM | actives 0.16% (n = 320,000) | AID 2174;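 active = inhibition above the mean of all tested compounds plus 3 SD, set per campaign, cut at about 14% in these data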;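 also: inhibitors block serine hydrolase probe labeling of LYPLA1 so polarization falls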
LYPLA2 counter: LYPLA2 (human) inhibition in PME1 counter-screen; O95372; recombinant LYPLA2, FP-Rh probe fluorescence polarization; inhibition, % at 5.9 µM; actives 0.38% (n = 320,000); AID 2177;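 active = inhibition above the screen-wide mean plus 3 SD, limit set per campaign, cut at about 26% in these data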
procasp3 activ: procaspase-3 (human) activation | actives 0.11% (n = 330,000) | P42574 | activation, % at 8.5 µM | recombinant procaspase-3 D3A, Ac-DEVD-pNA absorbance 405 nm;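 active = activation above the mean of all tested compounds plus 3 SD, cut at about 21% in these data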
Target sequence (P42574 whole entry D9A/D28A/D175A): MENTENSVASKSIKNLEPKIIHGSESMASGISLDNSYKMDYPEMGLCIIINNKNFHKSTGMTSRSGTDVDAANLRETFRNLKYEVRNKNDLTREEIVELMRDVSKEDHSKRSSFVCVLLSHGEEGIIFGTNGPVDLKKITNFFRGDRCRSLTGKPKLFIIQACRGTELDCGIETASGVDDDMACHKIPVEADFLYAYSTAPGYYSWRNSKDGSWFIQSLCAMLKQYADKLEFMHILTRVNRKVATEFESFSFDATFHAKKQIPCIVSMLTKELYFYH
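assay system = Procaspase-3 D3A mutant | signal = absorbance at 405 nm, 0 and 120 min | times = 1 h preincubation plus 2 h reaction at 25 °C | repeats = single replicate | read-out = % activation between DMSO and enzyme-spiked controls | medium = Zinc-free HEPES saline buffer with Triton X-100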
Fam108B inh: Fam108B inhibition, counter-screen for RBBP9 inhibitors. inhibition, % at 9.51 µM. recombinant Fam108B, FP-Rh probe fluorescence polarization. actives 0.33% (n = 300,000);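 active = inhibition above the screen mean inhibition plus 3 SD, computed separately per campaign, cut at about 18% in these data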;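 also: inhibitors lower polarization as less probe binds the enzyme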
proCasp7 act: activates human procaspase-7, counter-screen for procaspase-3 activators; actives 0.093% (n = 330,000); P55210; AID 463210; activation, % at 8.5 µM; recombinant procaspase-7, Ac-DEVD-pNA absorbance 405 nm; D23A/D198A/D206A triple mutant, cannot self-cleave; scale: DMSO 0, 5 µM enzyme 100;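 active = percent activation above the screen-wide mean plus 3 SD, cut at about 25% in these data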
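Assay system: Uncleavable procaspase-7 mutant enzyme / Input: 2 µM procaspase-7 mutant as dispensed / Dosing: single nominal 8.5 µM compound dose, 0.8% DMSO final / Timing: 1 h enzyme–compound preincubation and 2 h substrate reaction, both 25 °C / Detection: p-Nitroaniline absorbance at 405 nm, read at 0 and 120 min / Replication: singlicate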
PME-1 primary: blocks human protein phosphatase methylesterase 1; Q9Y570; recombinant PME-1, FP-Rh probe fluorescence polarization; inhibition, % at 5.9 µM; actives 0.53% (n = 320,000);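 active = inhibition above the campaign mean of all compounds plus 3 SD, cut at about 26% in these data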;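 also: competitive labeling of PME-1 active site by serine hydrolase directed probe; inhibitors block probe labeling so polarization falls and inhibition rises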
Target sequence (Q9Y570 whole entry, looked up): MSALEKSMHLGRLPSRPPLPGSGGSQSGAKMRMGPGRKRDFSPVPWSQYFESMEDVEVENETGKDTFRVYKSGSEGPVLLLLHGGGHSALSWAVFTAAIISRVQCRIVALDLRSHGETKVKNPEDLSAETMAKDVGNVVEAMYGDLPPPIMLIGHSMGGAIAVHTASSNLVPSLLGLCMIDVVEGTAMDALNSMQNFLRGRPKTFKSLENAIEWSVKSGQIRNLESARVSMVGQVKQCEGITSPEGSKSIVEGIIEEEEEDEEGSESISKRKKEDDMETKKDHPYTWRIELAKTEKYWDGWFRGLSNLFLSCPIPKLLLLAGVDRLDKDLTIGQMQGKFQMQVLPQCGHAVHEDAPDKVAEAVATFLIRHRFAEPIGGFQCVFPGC
PC3 dual counter: counter-screen: procaspase-3 (human) activation. shares compounds with proCasp7 act. recombinant PC-3 D3A, Ac-DEVD-pNA absorbance 405 nm; aspartates 9, 28, 175 changed to alanine; 100% = enzyme control. activation, % at 8.5 µM. 290 tested, under 10 active. AID 493114;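 active = mean percent activation across triplicates above a set limit taken from the earlier primary procaspase-3 screen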
PC7 dual conf: procaspase-7 (human) activation, dual activator confirmation; shares compounds with proCasp7 act; recombinant procaspase-7, Ac-DEVD-pNA absorbance 405 nm; D23A/D198A/D206A mutant that cannot self-cleave; activation, % at 8.5 µM; 290 tested, under 10 active; AID 493115;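 active = mean activation above a set limit carried over from the earlier primary screen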
Each line names hits and unclear results; the compound was inactive in the other large screens (follow-up assays come after a bar, where shown). Rows were chosen to be rich in hits. Some 1% of all compounds tested hit in one or more screens of this group.

c1ccc(Cn2c(-c3ccco3)nc3nc4ccccc4nc32)cc1	proCasp7 act 45.5 | PC3 dual counter inactive | PC7 dual conf inactive
CC(C)OC(=O)c1sc2nc(-c3ccccc3)ccc2c1N	proCasp7 act 33.8 | PC3 dual counter inactive | PC7 dual conf inactive
O=c1oc2cc(O)ccc2c2oc3cc(O)ccc3c12	proCasp7 act 26.2 | PC3 dual counter inactive | PC7 dual conf inactive
O=C1CC(N2CCN(c3ccccc3)CC2)C(=O)N1c1cccc(Cl)c1 (stereo not given)	none
COc1cc2cc(C(=O)N3CCN(Cc4ccc5c(c4)OCO5)CC3)c(=O)oc2cc1OC	none
O=C(CCl)N1CCN(S(=O)(=O)Cc2ccccc2)CC1	none (no result: Fam108B inh)
COc1ccc(N2CCN(S(=O)(=O)CCNC(=O)c3ccc4c(c3)OCO4)CC2)cc1	none
Nc1ccccc1-c1nc2ccccc2c(=O)o1	procasp3 activ 27.3, proCasp7 act 34.3 | PC3 dual counter inactive | PC7 dual conf inactive
COc1ccc(N(C(=O)c2ccncc2)S(=O)(=O)c2ccc3c4c(cccc24)C(=O)N3C)cc1	proCasp7 act 31.6 | PC3 dual counter inactive | PC7 dual conf inactive
COc1ccc(OC)c(COC(=O)c2cccc(S(=O)(=O)N3CCCCC3)c2)c1	none (no result: LYPLA1 inh, LYPLA2 counter, Fam108B inh, PME-1 primary)
C=CCNc1nc(N)c(C(=C(C#N)C#N)c2ccc(Br)cc2)s1	proCasp7 act 104.8 | PC3 dual counter inactive | PC7 dual conf inactive
Cc1cc2c(c(=O)n1C)C(Cc1ccccc1)C(C#N)=C(N)O2 (stereo not given)	procasp3 activ 38.2, proCasp7 act 46.8 | PC3 dual counter inactive | PC7 dual conf inactive
CC(=O)Nc1ccc(C2CC(c3ccc(Cl)cc3)=NN2c2ccccc2)cc1 (stereo not given)	procasp3 activ 163.4, proCasp7 act 136.2 | PC3 dual counter inactive | PC7 dual conf inactive
Cc1c(CC(=O)N2CCN(C(=O)C3COc4ccccc4O3)CC2)c(=O)oc2cc(O)ccc12 (stereo not given)	procasp3 activ 23.7, proCasp7 act 29.6 | PC3 dual counter inactive | PC7 dual conf inactive
COc1cccc(/C=C2\Sc3ccc(C(=O)NCc4cccnc4)cc3N(C)C2=O)c1	none
COc1ccc(OC)c2sc(N3CCCCC3)nc12	proCasp7 act 28.2 | PC3 dual counter inactive | PC7 dual conf inactive
CC(=O)Nc1ccc(S(=O)(=O)N[C@@H](C)C(=O)OCC(=O)NC2CCCC2)cc1	none (no result: Fam108B inh)
CCOC(=O)C1=C(C)NC(=O)NC1c1ccc(N2CCC(c3ccccc3)=N2)cc1 (stereo not given)	procasp3 activ 31.1, proCasp7 act 72.4 | PC3 dual counter inactive | PC7 dual conf inactive
COc1ccc(NC2=CC(=O)CC(c3ccccc3)C2)cc1 (stereo not given)	proCasp7 act 25.8 | PC3 dual counter inactive | PC7 dual conf inactive
NC(=O)CC(NC(=O)c1cccc(Br)c1)c1ccc(N2CCN(c3ccccn3)CC2)c([N+](=O)[O-])c1 (stereo not given)	none
CCOc1ccc(-n2c(=O)c3sccc3n(Cc3cccc([N+](=O)[O-])c3)c2=O)cc1	none
Cc1cnc(NC(=O)C2CC=CCC2)s1 (stereo not given)	none
O=c1[nH]c(N/N=C/c2ccccc2)nc2ccccc12	procasp3 activ 31.6, proCasp7 act 37.7 | PC3 dual counter inactive | PC7 dual conf inactive
CC(=O)Nc1ccc(C2=NN(c3ccccc3)C(c3ccccc3)C2)cc1 (stereo not given)	procasp3 activ 217.8, proCasp7 act 46.0 | PC3 dual counter inactive | PC7 dual conf inactive
Cc1cc(C(=O)NC(CC(C)C)C(=O)O)cc(C)c1[N+](=O)[O-] (stereo not given)	proCasp7 act 26.4 | PC3 dual counter inactive | PC7 dual conf inactive
O=c1oc2ccccc2cc1-c1nc2c(s1)CCCC2	proCasp7 act 96.5 | PC3 dual counter inactive | PC7 dual conf inactive
O=C(NCc1ccc(Cl)cc1)c1cccc(NC2=NC3CS(=O)(=O)CC3S2)c1 (stereo not given)	none
Cc1cnc(C(=O)OCC(=O)c2ccc(C3CCCCC3)cc2)cn1	none
Cc1c(Cc2ccccc2)c(=O)oc2cc(O)ccc12	procasp3 activ 25.2, proCasp7 act 27.3 | PC3 dual counter inactive | PC7 dual conf inactive
COc1ccc(C)cc1NC(=O)COC(=O)CCC(=O)c1cccs1	none (no result: Fam108B inh)
Cc1cc(C(=O)NC2CCCCC2)c2cc(F)ccc2n1	none
COc1c(CC=C(C)C)c(O)cc2oc(=O)c3c4ccc(O)cc4oc3c12	procasp3 activ 26.6, proCasp7 act 27.4 | PC3 dual counter inactive | PC7 dual conf inactive
Cc1ccc(C(=O)Nc2cccc(N3C(=O)C4CCC(C)CC4C3=O)c2)cc1 (stereo not given)	none
COc1ccc(-c2cc(C(=O)OC3CCOC3=O)c3ccccc3n2)cc1OC (stereo not given)	procasp3 activ 27.2, proCasp7 act 27.6 | PC3 dual counter inactive | PC7 dual conf inactive
O=C(Nc1ccc(F)cc1)c1ccc(Br)c(S(=O)(=O)N2CCOCC2)c1	none
Cc1ccc(CN(C)c2ccc(S(=O)(=O)N3CCCC3)cn2)cc1	none (no result: LYPLA1 inh, LYPLA2 counter, Fam108B inh, PME-1 primary)
CC(C)S(=O)(=O)CC(=O)c1ccc(Cl)cc1	none
COc1ccc(-c2cc(C(=O)OCC(=O)NC(C)C)c3ccccc3n2)cc1	procasp3 activ 37.6, proCasp7 act 27.4 | PC3 dual counter inactive | PC7 dual conf inactive
Cc1ccccc1NC(=O)Cn1nnc2sc3c(c2c1=O)CC(C)(C)OC3	none
COc1ccc(C(CNC(=O)c2ccc(Cl)c(NC(=O)c3cccs3)c2)N2CCCC2)cc1 (stereo not given)	none
O=C1NC(Cc2ccccc2)c2nc3cc(F)ccc3c(=O)n2-c2ccccc21 (stereo not given)	none (no result: LYPLA1 inh, LYPLA2 counter, Fam108B inh, PME-1 primary)
Cc1c(CC(=O)N2CCN(C(=O)C3COc4ccccc4O3)CC2)c(=O)oc2c(C)c(O)ccc12 (stereo not given)	procasp3 activ 26.7, proCasp7 act 26.2 | PC3 dual counter inactive | PC7 dual conf inactive
O=c1[nH]c(N/N=C\c2ccc3c(c2)OCO3)nc2ccccc12	procasp3 activ 24.2, proCasp7 act 27.5, PME-1 primary 29.5 | PC3 dual counter inactive | PC7 dual conf inactive
CCOC(=O)c1sc2c(c1C)C(c1cccs1)C1=C(CCCC1=O)N2 (stereo not given)	procasp3 activ 22.7, proCasp7 act 40.0 | PC3 dual counter inactive | PC7 dual conf inactive
